Experimental findings from ChEMBL document CHEMBL1139282, “6-Bicycloaryl substituted (S)- and (R)-5,6-dihydro-2H-pyran-2-ones: asymmetric synthesis, and anti-proliferative properties” (Bioorg Med Chem, 2009) are described below.

Format in all cases: functional, cell-based
Assay [1] relates to MCF7. As to the kind of experiment: Cytotoxicity against human MCF7 cells after 48 hrs by MTT assay. The note with it: MCF7, 48 h. An outline of the steps: (§1)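 PC-3 kept in DMEM with 5% FBS, MCF-7 in RPMI-1640 with 15% FBS, both used at passages 10-20. Seeded at 1×10^4 cells/well, attached 24 h, then treated 48 h at 0.01-50 µM with final 1% DMSO, in triplicate. Wells PBS-washed, diluted MTT stock (1:10) added for 3.5 h, plates centrifuged before formazan read-out.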
Background: Tetrazolium dyes change colour on reduction, which living cells bring about.

Assay [2] relates to PC-3. As to the kind of experiment: Cytotoxicity against human PC3 cells after 48 hrs by MTT assay. The settings on record: PC-3, 48 h. An outline of the steps: as §1
The subject of another assay is LNCaP. The experiment in a line: Cytotoxicity against human LNCAP cells after 72 hrs by MTT assay. An outline of the steps: (§2)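 ATCC-sourced lines grown at 37 °C, 5% CO2 in RPMI-1640 or DMEM with 5-10% FBS plus penicillin/streptomycin. Cells exposed to a range of doses for 72 h at 37 °C. MTT added, medium removed 4 h later, formazan dissolved in DMSO and read at 570-690 nm. IC50 from three independent assays, two wells each, via % viability.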

In another assay the test system is DU-145. As to the kind of experiment: Cytotoxicity against human DU145 cells after 72 hrs by MTT assay. The settings on record: DU-145, 72 h. The procedure, abridged: as §2
For assay [3], the system named is PC-3. As to the kind of experiment: Cytotoxicity against human PC3 cells after 72 hrs by MTT assay. The settings on record: PC-3, 72 h. An outline of the steps:
as §2

Assay [4] has as its system MCF7. The experiment in a line: Cytotoxicity against human MCF7 cells after 72 hrs by MTT assay. The note with it: MCF7, 72 h. The procedure, abridged: as §2

pIC50: −log10 of the molar value.

Turning to `C=CC[C@@H](OC(=O)C=C)c1cccc(Oc2ccccc2)c1`, the pIC50 with MCF7 [1] and with PC-3 [2] was less than 4.30 in each case.

For `O=C1C=CC[C@@H](c2ccc3ccccc3c2)O1`, the pIC50 in the assay on LNCaP was 4.82; in the assay on DU-145 it was 4.55; in the assay on PC-3 [3], 4.92; in the assay with MCF7 [4], 4.43.

Regarding `Cc1ccc2ccccc2c1[C@H]1CC=CC(=O)O1`, the values for the pIC50 in the assay with MCF7 [1] and with PC-3 [2] were 5.59 and 6.89, respectively.

As to `O=C1C=CC[C@H](c2ccc3ccccc3c2)O1`, the pIC50 was 4.96 in the assay on LNCaP, 4.92 with DU-145, 5.52 in the assay on PC-3 [3] and 4.72 with MCF7 [4].

As to `O=C1C=CC[C@H](c2cnc3ccccc3c2)O1`, the pIC50 was 5.49 with MCF7 [1] and 5.60 in the assay with PC-3 [2].

In the case of `O=C1C=CC[C@H](c2cccc3ccccc23)O1`, the pIC50 in the assay on MCF7 [1] is 5.59; in the assay with PC-3 [2], 6.10.

For `O=C1C=CC[C@H](c2ccnc3ccccc23)O1`, the figures for the pIC50 in the assay on MCF7 [1] and in the assay on PC-3 [2] were 4.49 and 5.01, respectively.

In the case of `C=CC[C@@H](OC(=O)C=C)c1c(C)ccc2ccccc12`, the pIC50 was 4.98 in the assay with MCF7 [1] and 5.06 with PC-3 [2].

As for `C=CC[C@@H](OC(=O)C=C)c1cccc2ccccc12`, the pIC50 in the assay with MCF7 [1] is less than 4.30; with PC-3 [2], 4.64.

Consider `O=C1C=CC[C@H](c2cccc(Oc3ccccc3)c2)O1`, for which the pIC50 was less than 4.30 with MCF7 [1] and 4.96 in the assay on PC-3 [2].

Take `C=CC[C@@H](OC(=O)C=C)c1cnc2ccccc2c1`: the pIC50 with MCF7 [1] was 4.54; in the assay with PC-3 [2], 4.79.

Regarding `C=CC[C@@H](OC(=O)C=C)c1ccnc2ccccc12`, the pIC50 in the assay on MCF7 [1] is 4.88; in the assay on PC-3 [2], 4.82.

For the compound `Cc1ccc([C@H]2CC=CC(=O)O2)c2ccccc12`, the values for the pIC50 with MCF7 [1] and with PC-3 [2] were 6.36 and 7.30, respectively.

Take `C=CC[C@@H](OC(=O)C=C)c1ccc(C)c2ccccc12`: the negative logarithm of the IC50 (pIC50) with MCF7 [1] was 4.48; with PC-3 [2], 4.35.

Consider `O=C1C=CC[C@H](/C=C/c2ccccc2)O1` [GONIOTHALAMIN], for which the pIC50 in the assay on LNCaP was 4.92; in the assay with DU-145, 4.72; with PC-3 [3], 5.40; in the assay on MCF7 [4] it was 4.55.

What is called pIC50 is the negative decadic logarithm of the IC50, by convention in mol/L. A lower pIC50 goes with a large IC50.
